Assay: Toxicity liver stage against HepG2, at 10uM
Format: cell-based
Design: test concentration 10 uM, cell line HepG2-A16-CD81EGFP
Details: human, HepG2-A16-CD81EGFP cells; read-out: INHIBITION
Summary of the method: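 Uninfected HepG2-A16-CD81EGFP cells, 3 × 10^3 per well, 1536-well, plated on prespotted compound at 10 μM final, parasite-free screening media added to match infected plates; puromycin 10 μM positive, DMSO 0.5% negative; run in parallel with 48 h PbLuc assay at 37 °C, 5% CO2; viability by CellTiter-Glo luminescence, normalized to controls.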

Row | SMILES | cytotoxicity at 10 µM [%]
1 | CNC(=O)[C@@H]1[C@@H](c2ccccc2)CN2CCN(Cc3cccs3)C[C@H]12 | 11
2 | Cc1noc(C)c1S(=O)(=O)N1CCC(Oc2cccnn2)CC1 | 0.0701
3 | COc1cccc(CC(=O)N2CCCSCC2CN2CCCC2)c1 (centres undefined) | -1.42
4 | CC(C)NC(=O)c1nc2c(s1)CCCN2c1ccccc1 | 4.29
5 | CC(C)N(C)Cc1ncn2c1CN(CC(=O)N(C)C)CCC2 | 7.28
6 | O=C(N1CCCC1)N1C[C@H]2CC[C@@]3(N=C(c4ccccc4)NC3=O)[C@H]2C1 | 0.516
7 | CC(=O)N1CC[C@@]2(C(=O)Nc3ccccc3)CCN(S(C)(=O)=O)CC[C@@H]12 | 2.96
8 | CCC1=N[C@@]2(CC[C@@H]3CN(S(C)(=O)=O)C[C@@H]32)C(=O)N1CC(C)C | 2.58
9 | CN(C)S(=O)(=O)Nc1ccc(Oc2ccc3c(c2)OCO3)cc1 | 1.43
10 | CCC(=O)N1CCOC(c2cc(Nc3nncs3)cc(C)n2)C1 (centres undefined) | 5.67
11 | CN(C)c1ncc(-c2ccncc2)c(CCNC(=O)C2CC2)n1 | 0.05
12 | Cc1cc2c(=O)n3c(nc2s1)CCN(C(=O)c1c(C)noc1C)CC3 | 17.7
13 | CC(C)(N)C(=O)N1CCCC(c2cncc(Oc3cccnc3)n2)C1 (centres undefined) | -20.6
14 | CCn1cc(CN2CCC(c3[nH]ncc3S(C)(=O)=O)C2)cn1 (centres undefined) | -2.33
15 | Cc1nc(-c2cccc(C(=O)O)c2)cc(C2CCCN(C(C)C)C2)n1 (centres undefined) | -7.44
16 | COc1cccc(-c2noc(C3CCN(CC(N)=O)C3)n2)c1 (centres undefined) | -11.3
17 | Cc1cc(N(Cc2ccccc2F)C2CC2)n2nc(C(F)(F)F)nc2n1 | 0.43
18 | O=C(CSCc1ccncc1)NCC1CCN(C2CC2)C1 (centres undefined) | 0.224
19 | Cc1ccc(OCC(=O)NC2(C#N)CCSCC2)cc1C | 5.7
20 | CCOc1ccc(SCCNS(=O)(=O)CC)cc1 | 2.71
21 | COc1cccc(Cn2cccc(C#N)c2=O)c1 | 11.3
22 | Cc1cc(NC(=O)N2CCN(c3cccs3)CC2)ccc1C(N)=O | -7.79

Row | SMILES | cytotoxicity at 10 µM [%]
23 | O=C(NCCSc1ccccc1F)NCc1cccnc1 | -5.31
24 | COc1cccc(CCCNC(=O)N2CCC(O)(C(F)(F)F)C2)c1 (centres undefined) | -4.25
25 | CCc1ncncc1C(=O)NCCNc1ncnc2sccc12 | -5.68
26 | Cc1nc(CCNC(=O)NCC(O)c2cccc(Cl)c2)cs1 (centres undefined) | 14
27 | CC(NC(N)=O)C(=O)NCc1ccnc(Oc2ccc(F)cc2)c1 (centres undefined) | 8.26
28 | CC(C)N1CCN(S(=O)(=O)c2ncn(C)c2Cl)CC1 | 13.9
29 | CCC(C)(CCO)NC(=O)c1ccon1 (centres undefined) | 4.13
30 | Cn1ncnc1CNC(=O)N(CCCO)C1CCc2ccccc21 (centres undefined) | -5.95
31 | CCn1c(C)nnc1CN(C)C1CCN(CCc2cccs2)C1 (centres undefined) | -7.12
32 | COc1ccc(Nc2ccc(C#N)cn2)cc1N1CCCC1=O | 10.1
33 | CN(C)S(=O)(=O)c1ccc2c(c1)N(Cc1nccn1C)CCC2 | 2.26
34 | CN(C)c1nc(N)nc(CSCCC(=O)Nc2ccc(F)cc2)n1 | -1.33
35 | Cc1nc(CNC(=O)NC(C)c2ccc3c(c2)OCCO3)cs1 (centres undefined) | -2.61
36 | CCN1CCN(c2ccc(C(=O)NC(C)C(=O)N(C)C)cc2)CC1 (centres undefined) | -4.98
37 | COc1ccc(Cl)cc1-c1cc(NC(=O)C2CNC(=O)N2)[nH]n1 (centres undefined) | -1.12
38 | CC1CCN(C(=O)C2CCN(c3ccc(Cl)cc3C#N)CC2)CC1 | 11.8
39 | Cc1ncsc1C(=O)OCCN1CCCc2ccccc21 | 2.42
40 | COc1cc(C)nc(N2CCN(Cc3nccn3C)CC2)n1 | -1.8
41 | Cc1cc(N2CCC(c3nccn3Cc3cscn3)CC2)ccn1 | -4.72
42 | CC(=O)N[C@@H]1CN(Cc2ccccc2C#N)C[C@H]1c1ccc(C)cc1 | -4.27
43 | Cc1nc(C)n(CCCNc2ncnc(C)c2C)n1 | -1.74
44 | Cc1nn(CCC(=O)N2CCCC(OCc3cccnc3)C2)c(C)c1C (centres undefined) | -5.47

Row | SMILES | cytotoxicity at 10 µM [%]
45 | COCCN1CCN(C(=O)C(c2cccc(F)c2)N(C)C)CC1 (centres undefined) | 9.63
46 | Cc1ccc(NC(=O)CNC(C)CN2CCOCC2)c(F)c1 (centres undefined) | -51.8
47 | Cc1cccnc1CN1CCN(C(=O)[C@@]23CNC[C@@H]2CN(C)C3)CC1 | 2.3
48 | O=C(c1ccoc1)N1CCn2nc(CN3CCSCC3)cc2C1 | -57.8
49 | Cc1cc(CN2CCC3(CC2)CC(C(=O)O)N(C(=O)C2CC2)C3)oc1C (centres undefined) | -7.32
50 | CC(C)c1nc(CN(C)C(=O)CNC(N)=O)cs1 | 17.4
51 | Cc1ccc(N2CC[C@@H](NC(=O)c3cnccn3)[C@H](O)C2)nn1 | -6.79
52 | Cc1cc(-n2nc(C)nc2-c2cn(CCN)nn2)ccn1 | 7.55
53 | CNC(=O)[C@@H]1C[C@H](n2cc(-c3ccc(CN4CC=CC4)cc3)nn2)CN1 | 3.46
54 | CCNc1ncc(C(=O)NCC2OCCc3ccccc32)cn1 (centres undefined) | -53.1
55 | CC1CCCCN1C1CN(C(=O)c2sccc2S(N)(=O)=O)C1 (centres undefined) | -1.45
56 | CC(C)(CN1CCCC1)CN1CCC(Cn2cc(C3CC3)nn2)CC1 | -12.2
57 | COC(C)(C)Cn1ccnc1-c1cccc(C(C)N(C)C)c1 (centres undefined) | -3.59
58 | CC(=O)N1CCCN(C(C(=O)O)c2ccc(C)cc2C)CC1 (centres undefined) | -3.98
59 | CCc1nc(N)nc(NCCC(=O)NC2CCCCC2)c1C | -38.9
60 | CS(=O)(=O)NCCC(=O)NCc1cccnc1-n1cnc2ccccc21 | -0.0143
61 | CC(C)c1cc(C(=O)N2CCC3(CC2)c2ccccc2[C@@H](N)[C@@H]3O)cs1 | -7.34
62 | CN1[C@@H](c2ccccc2)[C@@H](C(=O)NCC2CCOCC2)C[C@@]1(C)C(=O)O | -40.4
63 | O=C(O)c1cccnc1CN1CCCCC1CCc1cccc(O)c1 (centres undefined) | -1.84
64 | CC(C)[C@@H]1CN(C(=O)NCCc2ccccc2)C[C@H]1NS(=O)(=O)N(C)C | 3.08
65 | O=C(NCCn1cccc1)C1CCC(=O)N(C2CCCC2)C1 (centres undefined) | 0.622
66 | Nc1nc2c(c(N3CCCC3)n1)CCN(Cc1ccccn1)CC2 | -35.3

Row | SMILES | cytotoxicity at 10 µM [%]
67 | CCn1c(CC2CCN(C(=O)c3cc(C(C)C)n[nH]3)CC2)n[nH]c1=O | -44.4
68 | CC[C@@]1(O)CCN(C(=O)c2ccc(OC(F)F)cc2)C[C@H]1O | 6.2
69 | Cn1ncc(CN2CCc3onc(-c4cccc(F)c4)c3C2)c1C1CC1 | 1.31
70 | COCCC(=O)N1Cc2cnc(Cc3ccc(OC)cc3)nc2C1 | -0.641
71 | CCCSCC(=O)N1CCC2(CC1)CC(c1ccccc1)CN(C)C2 (centres undefined) | -7.29
72 | O=C(Cn1cccnc1=O)NC(Cc1ccsc1)c1ccccn1 (centres undefined) | -5.66
73 | CN1CCN(C2CCN(CCOc3ccc(C#N)cc3)CC2)C1=O | -1.03
74 | c1cc2n(n1)CC(CNCc1ccc(OC3CCCC3)nc1)CN2 (centres undefined) | -5.17
75 | CC(NC(=O)Cn1cccn1)c1ccc2c(c1)OCCO2 (centres undefined) | -2.23
76 | CN(C)c1ncccc1CNC(=O)NCc1cccs1 | -4.87
77 | c1ccc(-n2cc(CNCC3CCCN3c3cccnn3)cn2)cc1 (centres undefined) | -8.85
78 | Cn1ccnc1CN1CCCN(C(=O)c2ccc3c(c2)OCO3)CC1 | -6.61
79 | CCCOc1ncccc1CNc1nnc(C)c(C)c1C#N | -14.3
80 | c1ccc(-n2cc(CNC3CCc4ncnn4C3)nn2)cc1 (centres undefined) | -4.01
81 | Cc1nc(CN2CCN(C(=O)NC(C)c3cccnc3)CC2)cs1 (centres undefined) | -10.4
82 | Cc1nc(C)c(CN2CCOC(CNc3cccnn3)C2)s1 (centres undefined) | -1.71
83 | CCc1nc(CN2CCOC(CNc3cccnn3)C2)cs1 (centres undefined) | -11
84 | COc1c(CNC2CCc3cc(F)ccc32)c(C(C)C)nn1C (centres undefined) | 1.16
85 | CCOc1ncccc1NC(=O)NC1CCN(C(=O)C2CC2)CC1 | -13.6
86 | O=C(NCc1nnc2n1CCCCC2)N1CCc2ccccc2C1 | 4.66
87 | CC(NC(=O)NCCCOc1ccccc1F)c1nncn1C (centres undefined) | -8.77
88 | CC(=O)Nc1nc(C(=O)N2CCC(Nc3cccnn3)CC2)cs1 | -4.67

Row | SMILES | cytotoxicity at 10 µM [%]
89 | c1ccc(-c2nc(CN3CCn4c(nnc4C4CC4)C3)cs2)cc1 | -3.92
90 | Cc1cccc(-c2noc(CN3CCC(N4CCNC4=O)CC3)n2)c1 | 5.34
91 | O=C(CCCOc1ccc(F)cc1F)N1CCCC1Cn1cccn1 (centres undefined) | -5.67
92 | Cc1nc(CN2CCc3nn(C(C)C)c(=O)cc3C2)oc1C | -7.52
93 | COc1ccccc1CC(=O)N1CCC(NCc2cccnc2)CC1 | -5.7
94 | CC(C)Cc1noc(CN2CCCC(Cn3cncn3)C2)n1 (centres undefined) | -2.6
95 | Cc1ncc(CN(C)CC2CCCN2c2cccnn2)s1 (centres undefined) | 4.19
96 | COCCN1C(=O)CCC12CCC(NCc1cccc(C)n1)CC2 (centres undefined) | 9.4
97 | CCC(CN1CCCC1)NC(=O)Cc1c(C)[nH]c2c(C)cc(C)cc12 (centres undefined) | 14.6
98 | CCCC(=O)N1CCC(O)(Cn2c(CC)nc3ccccc3c2=O)CC1 | -2.03
99 | CCO[C@@H]1CC[C@H]2[C@H]1OCCN2CCOCc1ccccc1 | -111
100 | CCCS(=O)(=O)N1CCC2(CN(c3ccccc3)C(=O)CN2C)C1 (centres undefined) | 4.15
101 | COc1ccc(CNCc2ccnc(N3CCCC3)c2)c(OC)c1 | 3.45
102 | CC(C)(CO)CNC(=O)c1cc(-c2cc[nH]n2)n2ccccc12 | 20
103 | Cc1noc(C)c1CN1CCC2(CC1)C(c1cnn(C)c1)CC(=O)N2C (centres undefined) | -106
104 | O=C(C1=CCCC1)N1CCC2(CC1)CC(Oc1cccnc1)CO2 (centres undefined) | -1.58
105 | Cc1noc(C)c1CN1C[C@@H]2CCCO[C@@H]2[C@H](NS(C)(=O)=O)C1 | 12.2
106 | NCc1cc(-c2ccccc2)n2nccc2n1 | -14.7
107 | CCC(C)Oc1ccccc1Cn1cc2[nH]cccc-2c1=O (centres undefined) | -0.0261
108 | COc1cccc(C(=O)NC(c2ccccn2)C2CCC(CN)CC2)c1 (centres undefined) | -9.33
109 | CS(=O)(=O)N1C[C@H]2CC[C@@H](C1)N(Cc1ccc3nsnc3c1)C2 | 3.18
